Bioassay records as filed in PubChem BioAssay.
Rows were chosen to be rich in hits. Some 2.2% of all compounds tested hit in one or more screens of this group.
b-catenin transl: modulators of beta-catenin nuclear translocation, primary screen, imaging, HeLa cells, immunofluorescence, high-content; nuclear translocation activity, % at 5 µM; 190,000 tested, 0.3% active;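 active = nuclear translocation activity above 50% at 5 µM, with a well cell count of 50 or more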;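 also: per-cell ratio of nuclear to cytoplasmic median beta-catenin stain intensity; plate controls were DMSO negative control for no effect and GSK-3 inhibitor IX positive control for full effect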
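Test system: human HeLa cell line; Doses: 5 µM primary, 0.02–20 µM confirmation; Incubation: 24 h compound exposure, 37°C; Detection: beta-catenin immunofluorescence imaging with DAPI; Read-out: beta-catenin nuclear/cytoplasmic ratio, % activation.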
MT stabilize HCS: microtubule stabilizers in HeLa cells, primary screen, imaging, high-content imaging | AID 2205, 2009 | % tubulin-high responders, % at 10 µM | 200,000 tested, 0.83% active | HeLa tubulin immunostaining HCS, 24 h; share of cells brighter than vehicle mean+2SD;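 active = plate Z-score above 3 for both tubulin-high and condensed-nucleus cell shares, with cell loss under 80%, at 10 µM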;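 also: anti alpha tubulin signal scored within the nucleus-defined area of each cell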
APP 5UTR inh: inhibitors of APP translation via 5'UTR reporter, primary screen, APP 5'UTR luciferase, SH-SY5Y cells. SH-SY5Y APP 5'UTR-luciferase reporter, luminescence. inhibition, % at 2 µM. 190,000 tested, 0.82% active;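 active = inhibition above a set limit, derived from the sample mean plus 3 SD, cut at about 45% in these data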
Ba/F3 V617F tox: reduced viability of JAK2V617F-dependent Ba/F3 cells, primary screen, JAK2V617F inhibitor project, cell-based, Ba/F3 EpoR-JAK2V617F, luminescence; ATP luminescence; inhibition, % at 5.6 µM; 220,000 tested, 1.1% active;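 active = inhibition above the campaign mean plus 3 SD over all tested compounds, cut at about 24% in these data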;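 also: cytokine-independent growth of Ba/F3 cells driven by EpoR plus mutant JAK2; 0% = DMSO-treated cells and 100% = JAK inhibitor I control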
IEC-6 cytotox: cytotoxicity in IEC-6 intestinal epithelial cells, primary screen, cytotoxicity control for KLF5 inhibitor project, cell-based, luminescence. IEC-6 cytotoxicity, luminescence viability. inhibition, % at 5 µM. 290,000 tested, 0.78% active. AID 1825, 2009; in the data active = inhibition above about 22%;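 also: 0% = plate median of test compound wells and 100% = cytotoxic reference compound wells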
BaF3 parental: parental Ba/F3 cell viability inhibition, counter-screen for JAK2V617F inhibitor project, murine pro-B, CellTiter-Glo luminescence | CellTiter-Glo ATP luminescence | inhibition, % at 5.6 µM | 220,000 tested, 1.1% active | AID 1486, 2009;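 active = inhibition above a per-campaign cutoff, the mean inhibition of all tested compounds plus 3 SD, cut at about 27% in these data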;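 also: 0% = DMSO wells and 100% = JAK Inhibitor I control wells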
* marks the source's active call; other numbers are inactive results; · = not tested or not shown.

SMILES | b-catenin transl | MT stabilize HCS | APP 5UTR inh | Ba/F3 V617F tox | IEC-6 cytotox | BaF3 parental
c1ccc(-c2ccccc2OCCOCCN2CCc3ccccc3C2)cc1 | 1 | 2 | -12 | -3 | 7 | 47*
COc1cc(CSc2nnnn2-c2ccc(C)cc2)cc(OC)c1OC | 0 | 6 | -7 | 35* | 3 | 53*
COc1ccccc1/C=C/C(=O)OCC(=O)Nc1cc(C(F)(F)F)ccc1N1CCOCC1 | 0 | 19* | 61* | -2 | -2 | 1
C(=C\c1ccccc1)/C=N/Nc1nc2ccccc2[nH]1 | 21 | 13* | -137 | -3 | 6 | 0
O=C(c1cc(-c2ccccc2)nc2ccccc12)N1CCc2ccccc2C1 | 0 | 1 | -16 | -3 | -4 | 1
COc1ccc(C(=O)/C=C/C(=O)N(Cc2ccccc2)C(C(=O)NC2CCCCC2)c2ccncc2)c(O)c1 (stereo not given) | -1 | 2 | 8 | 0 | 0 | 6
COC(=O)c1sc2ccccc2c1-n1cccc1C(=O)C(=O)Nc1ccc(OC)cc1 | · | 22* | 16 | -2 | 2 | -1
COc1ccc(C(=O)/C=C/C(=O)N(CC(=O)NC2CCCCC2)Cc2ccccc2OC)c(O)c1 | 2 | 3 | 75* | -3 | -4 | 3
CC1=CC(C)(C)[N+](C)(C)c2ccc(C)cc21 | 1 | 3 | 3 | 29* | 0 | 42*
Cc1ccc([N+](=O)[O-])cc1NC(=O)Nc1cccc(F)c1 | -4 | · | · | 40* | 11 | 37*
COc1cc(OC)cc(-c2cc3nc(C)c(CCC(=O)O)c(C)n3n2)c1 | · | 8 | 78* | -2 | -10 | 4
O=C(Nc1ccc(Br)cc1)c1ccccc1Br | · | · | · | · | -14 | ·
CC1(C)Cc2c(sc3[nH]c(=O)n(CC(=O)NCC4CCCO4)c(=O)c23)CO1 (stereo not given) | · | · | · | · | 5 | ·
Clc1cccc(C[n+]2cc(-c3ccccc3)n3c2CCC3)c1 | 0 | 2 | -12 | 65* | -12 | 65*
O=C(CSc1ncnc2nc[nH]c12)c1ccccc1 | 2 | 3 | -34 | 8 | 8 | 24
Cc1ccc(NC(=S)N(Cc2cccc(Br)c2)CC2CCC(C(=O)O)CC2)cc1 (stereo not given) | -1 | 4 | -16 | -3 | -6 | 6
CC1(C)C(=O)Nc2ccccc2N1C(=O)Cn1ncc(Cl)c(Cl)c1=O | 2 | · | · | 9 | 4 | 31*
O=C(Oc1ccc(Br)cc1C(=S)N1CCCCC1)c1cc([N+](=O)[O-])cc([N+](=O)[O-])c1 | -4 | 3 | 50* | -3 | 0 | 1
C=CCC(C#Cc1ccccc1)[N+](C)(C)CC=C (stereo not given) | 0 | 2 | 10 | 41* | -1 | 50*
Nc1cc(=O)[nH]c(SCc2ccc(Cl)cc2Cl)n1 | · | · | · | · | 4 | ·
COc1ccccc1C1NC(=O)NC(C)=C1C(=O)OC1CCCC(C)C1 (stereo not given) | · | · | · | · | -8 | ·
C=CCNc1nc2c(c(=O)n(C)c(=O)n2C)n1CCCCCC | 0 | 2 | 16 | 40* | 6 | 55*
O=C(O)CCC(=O)Nc1nnc(C(F)(F)F)s1 | -1 | 3 | 0 | -2 | 0 | 0
Cc1ccc(NCCc2ccc(C)nc2)cc1 | -1 | 2 | 53* | -3 | -3 | 1
COCCNc1nc2c(c(=O)n(C)c(=O)n2C)n1Cc1cccc(C)c1 | · | 1 | -3 | 45* | 1 | 43*
SMILES | b-catenin transl | MT stabilize HCS | APP 5UTR inh | Ba/F3 V617F tox | IEC-6 cytotox | BaF3 parental
CCOc1ccc2cc(C#N)c(SCC(=O)NC(C)CC)nc2c1 (stereo not given) | 28 | 44* | -9 | 2 | 1 | 3
CC(=O)Nc1ccc(/C(C)=N/NC(=O)c2ccc(F)cc2)cc1 | -4 | 3 | 2 | 0 | -1 | 6
CCOc1ccc(OCc2cccc(C(=O)N3CCOCC3)c2)cc1 | · | 2 | 48* | 2 | -5 | 5
CCOC(=O)c1c(C)oc2cc(Cl)c(O)c(CN(C)C)c12 | 0 | · | · | 0 | 6 | 2
CCc1c(C)nc(N2CCN(c3ccccc3F)CC2)[nH]c1=O | · | · | · | · | 8 | ·
CCC1=[N+](C)c2cccc3cccc(c23)N1C | -1 | 4 | -4 | 37* | 0 | 41*
